Measurements as given in paper PMC6989572 (Clinical Drug Investigation, 2019).
Where two headings read alike, the source gives them in different places.

What was measured:
[1] = cited from earlier work
[2] = cited from earlier work; for mean urinary excretion: healthy volunteers
[3] = type: in vivo, Japanese subjects (human); details: single oral 150 mg; for Tmax: both, human, plasma, po, 150 mg, median tmax
Method in brief: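 Renal groups by eGFR from the Japanese creatinine equation. Overnight-fasted subjects received one 150 mg tablet with 150 mL water on Day 1 morning, with no water from 1 h before to 1 h after. Blood was drawn predose, then 0.25–12 h and at 24, 36, 48, 60 and 72 h. Plasma (25 µL) was assayed by validated LC–MS/MS (LLOQ 0.25 ng/mL; linear 0.25–500 ng/mL). AUCinf was regressed on eGFR as a fixed effect.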

Safety assessment = type: in vivo, Japanese subjects (human); details: single oral 150 mg
Method in brief: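 After an overnight fast, a single oral 150 mg tablet was given. Monitoring covered TEAEs, supine BP and pulse, axillary temperature, haematology, biochemistry, urinalysis and 12-lead ECG up to 7 days post-dose, with follow-up 7 (± 2) days after discharge. TEAEs were coded in MedDRA v17.1. The investigator assigned causality and graded severity by CTCAE v4.0.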

SMILES | AUC increase compared with subjects with normal renal function ([1]; mild renal impairment) | Cmax increase compared with subjects with normal renal function ([1]; mild renal impairment) | AUC increase compared with subjects with normal renal function ([1]; moderate renal impairment) | Cmax increase compared with subjects with normal renal function ([1]; moderate renal impairment) | AUC increase compared with subjects with normal renal function ([1]; severe renal impairment) | Cmax increase compared with subjects with normal renal function ([1]; severe renal impairment) | mean urinary excretion ([2]; after 2 weeks of multiple dosing) | median tmax ([2]; healthy subjects, fed conditions) | mean urinary excretion ([2]; single oral dose) | Tmax ([3]; across the renal function groups, fasting conditions) | Tmax ([3]; renal impairment groups, fasting) | linear regression of AUCinf, CL/F and eGFR across the renal function groups [3] | death, serious TEAE or TEAE leading to withdrawal of treatment (Safety assessment; all 31 subjects) | ECG results (Safety assessment; all subjects, day of admission and post-dose time points) | intensity of TEAEs (Safety assessment; both TEAEs (headache, ALT increased)) | vital sign measurements, mean changes from baseline (Safety assessment)
CCS(=O)(=O)N1CC(CC#N)(n2cc(-c3ncnc4[nH]ccc34)cn2)C1 [baricitinib] | 1.41 fold | 1.16 fold | 2.22 fold | 1.46 fold | 4.05 fold | 1.40 fold | – | – | – | – | – | – | – | – | – | –
NC(=O)c1cnc2[nH]ccc2c1N[C@@H]1[C@@H]2CC3C[C@H]1C[C@@](O)(C3)C2 [Peficitinib] | – | – | – | – | – | – | 15–17% | 4 h | 9–15 % of dose | 1.5 to 1.75 h | 1.5 h | no statistically significant slopes | No death, serious TEAE or TEAE leading to withdrawal of treatment was reported | normal | mild | No clinically significant mean changes from baseline
